dFosB act: enhances mouse delta FosB homodimer DNA binding; purified delta FosB, TAMRA-CDK5 oligo fluorescence polarization; percent of positive-control signal above neutral wells; activation, % at 25 µM; 340,000 tested, 0.99% active;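 active = mean activation above about 17%, with every replicate also reaching it, limit read from the data, passing the limit was not always enough; inconclusive = only one of the two conditions met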
Target sequence (P13346 whole entry, looked up): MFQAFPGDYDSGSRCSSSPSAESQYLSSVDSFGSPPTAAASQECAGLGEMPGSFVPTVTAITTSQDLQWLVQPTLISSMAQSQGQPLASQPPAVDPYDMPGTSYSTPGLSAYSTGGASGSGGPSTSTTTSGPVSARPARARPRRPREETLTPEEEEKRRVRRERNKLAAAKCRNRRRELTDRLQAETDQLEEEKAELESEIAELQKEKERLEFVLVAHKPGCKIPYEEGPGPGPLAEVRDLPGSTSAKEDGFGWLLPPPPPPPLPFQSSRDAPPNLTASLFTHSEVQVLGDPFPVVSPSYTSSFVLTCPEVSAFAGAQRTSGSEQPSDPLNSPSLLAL
CDK5 p35 inh: CDK5/p35 (human) kinase inhibition | Q00535+Q15078 | Recombinant CDK5/p35, ADP-Glo luminescence, 60 min | inhibition, % at 10 µM | 330,000 tested, 0.01% active | AID 488839;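 active = highest replicate inhibition of at least 50% and at least 75% of replicates reaching 50%; inconclusive = only one of the two criteria met; inactive = both criteria failed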;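 note: plate controls were DMSO neutral control for no effect and GW8510 at 10 µM for full effect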
SR-BI DiI-HDL act: activators of SR-BI mediated HDL lipid uptake. activation, % at 12.5 µM. CHO ldlA[mSR-BI] cells, DiI-HDL uptake fluorescence, 3 h; 100 = double the neutral-control signal. AID 504775. 320,000 tested, 0.096% active;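 active = mean replicate activation of at least 60% and every replicate at or above 60%; inconclusive = mean or all-replicate condition met, but not both; inactive = mean below 60% and not all replicates reaching 60%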;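 note: 0% = median plate neutral-control signal and 100% = twice that signal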
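Test system: SR-BI-overexpressing, LDLR-lacking CHO cells; Also added: labelled HDL, 10 µg/mL; Measured by: bottom-read cell fluorescence after medium removal, ex 550/em 595 nm; Timing: 3 h uptake period with compound, 37 °C; Buffer or medium: F12, 0.5% BSA, 25 mM HEPES; Doses: single compound concentration, delivered by pin transfer.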
DYRK1A inh: Dyrk1A (rat) kinase inhibition; Q63470; ADP-Glo luminescence, NFATc1 peptide; inhibition, % at 12.5 µM; 310,000 tested, 0.43% active;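 note: plate controls were vehicle with enzyme for no effect and no enzyme for full effect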
SR-BI DiI inh: blocks mouse SR-BI lipid uptake from DiI-HDL; AID 488896; Q61009; inhibition, % at 12.5 µM; ldlA[mSR-BI] CHO cells, DiI-HDL uptake fluorescence, 3 h; 320,000 tested, 0.96% active;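 active = mean replicate inhibition of at least 70% and a set share of replicates each scoring 70 or more; inconclusive = meets just one of the two criteria; inactive = fails both criteria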;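 note: 0% = median of neutral control wells and 100% = median of positive control wells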
NSD2 inh: blocks human histone methyltransferase NSD2 | NSD2 peptide methylation, AlphaScreen, 120 min | inhibition, % at 12.5 µM | O96028 | 310,000 tested, 0.54% active
AlphaScreen art: interferes with AlphaScreen signal, flagging NSD2 false positives | AC35, µM (highest dose often 10 µM), without a hit: at the highest dose activity change, negative = signal loss | 1,500 tested, 9.4% active | shares compounds with NSD2 inh | AlphaScreen artifact counterscreen, preloaded methylated H4 peptide; call rule not given here
Active calls of the source: *; ? = inconclusive; / = not tested or not shown. The list is not random: actives were taken first. Their share in the collection is about 2.5%. Cut-off read from the data, not from the text of the source, unless noted: active = inhibition above about 50%; inactive = the rest.

SMILES	dFosB act	CDK5 p35 inh	SR-BI DiI-HDL act	DYRK1A inh	SR-BI DiI inh	NSD2 inh	AlphaScreen art
COCCCn1c(N)c(C(=O)NCCC(C)C)c2nc3ccccc3nc21	3	-2	7	7	-7	109*	5%
CCCCn1c(N)c(C(=O)OCCOC)c2nc3ccccc3nc21	/	/	/	/	/	20	/
CCCCCn1c(N)c(C(=O)NCc2cccs2)c2nc3ccccc3nc21	/	/	/	/	/	83*	4%
O=C1NC(=S)N(c2ccccc2)C(=O)/C1=C/c1ccco1	-11	/	24	7	-24	/	/
CCOc1cccc(N2C(=O)/C(=C/c3ccco3)C(=O)NC2=S)c1	-6	-7	33	2	-33	123*	2.6µM*
[N-]=[N+]=NCCN1CCC(O)CCC1=O (configuration not stated)	-2	3	17	48	-17	/	/
CCCCn1c(N)c(C(=O)OCC2CCCO2)c2nc3ccccc3nc21 (configuration not stated)	1	0	-11	-1	11	83*	1%
COc1cc(OC)c(OC)cc1CN1CCN(C(=O)COc2ccc3ccccc3c2)CC1	-9	0	/	1	/	10	/
COc1ccc(Cn2c(O)c(/C=N/NC(=O)c3ccncc3)c(=O)[nH]c2=O)cc1	-4	0	2	/	-2	5	/
CC(C)c1ccc(N2C(=O)NC(=O)/C(=C\C=C\c3ccco3)C2=O)cc1	/	/	/	/	/	94*	-8%
CCn1c(O)c(C=Nc2ccc(N3CCOCC3)cc2)c(=O)n(CC)c1=S	-34	0	-20	6	20	0	/
CC(C)N1C(=O)/C(=C/C=C/c2ccco2)C(=O)N(Cc2ccco2)C1=O	-15	-1	28	4	-28	107*	8.5µM*
COc1ccc(CN2C(=O)NC(=O)/C(=C\c3ccco3)C2=O)cc1	-17	-1	-4	-1	4	51*	-11%
COc1cc2c(c(OC)c1O)-c1ccc(OC)c(=O)cc1C(NC(=O)C(F)(F)F)CC2 (configuration not stated)	-7	1	1	2	-1	-1	/
O=[N+]([O-])c1ccc(N2CCCC2)c2ccncc12	-7	-2	-11	3	11	71*	-4%
CC(C)N1CCOC(c2ccc(O)c(O)c2)C1 (configuration not stated)	/	/	/	/	/	2	/
CC[n+]1c(/C=C/C=C/c2ccc(N(C)C)cc2)sc2ccccc21	155*	15	-94	18	94*	81*	3.7µM*
CCN(CC)c1ccc(/C=C/[N+](=O)[O-])cc1	-6	-9	-4	3	4	7	/
CCCCn1c(NC(=O)c2ccco2)c(C(=O)OCC)c2nc3ccccc3nc21	-8	0	7	32	-7	175*	2%
CCCCC(CC)COCCCN=Cc1c(O)[nH]c(=S)[nH]c1=O (configuration not stated)	/	/	/	/	/	13	/
O=[N+]([O-])c1c(Cl)c(Cl)c(Cl)c(Cl)c1Cl	2	2	10	3	-10	-2	/
CCCCn1c(NS(=O)(=O)c2ccc(C)cc2)c(C(=O)OCC)c2nc3ccccc3nc21	-11	0	8	-8	-8	2	/
COc1cc(O)cc2c1C(=O)OC(C)CCCC(=O)CCC/C=C\2 (configuration not stated)	-18	0	6	-8	-6	54*	-1%
CCCCNC(=O)c1c(N)n(Cc2ccc3c(c2)OCO3)c2nc3ccccc3nc12	-5	0	5	1	-5	68*	-6%
O=c1[nH]cc(N(CCCl)CCCl)c(=O)[nH]1	/	/	/	/	/	6	/
CN(C)c1ccc(/C=C/C=C/c2sc3ccccc3[n+]2C)cc1	?	4	-15	5	15	57*	10µM*

Screens deposited in PubChem BioAssay by Broad Institute.
